Reference: ChEMBL document CHEMBL3286166, “Structure-activity relationships of the truncated norzoanthamines exhibiting collagen protection toward anti-osteoporotic activity” (Bioorg Med Chem, 2014)

Organism: Rattus norvegicus
Assay: Binding affinity to rat tail type 1 collagen assessed as collagen protection activity against Clostridium histolyticum collagenase-mediated digestion at 10 uM after 180 mins by Sirius red dye based microplate reader analysis relative to norzoanthamine
In short: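 Acid-solubilized rat tail type I collagen diluted to 1.11 mg/mL in 50 mM Tris (pH 7.4) with 100 mM NaCl and 5 mM CaCl₂. Compound in the same buffer added, 5 min at 37 °C. Digestion started with 2 mg/mL Clostridium histolyticum collagenase at 37 °C. Aliquots at 30–180 min stained with Sirius red, 30 min room temperature, then centrifuged. Remaining collagen at 180 min normalized to norzoanthamine; buffer-only negative control; up to five samples per test.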

Compound | Activity [%]
COC(=O)C[C@@]1(C)[C@H]2C(=O)C[C@@H]3C(=O)C=C(C)C[C@H]3[C@]2(C)C=C2N3C[C@H]4C[C@H](C)C[C@]3(CC[C@]21C)O4 | 5
CCCCc1ccc(CN2C[C@H]3C[C@H](C)C[C@@H]2O3)cc1 | 45
C[C@H]1C[C@@H]2CN(C(=O)OC(C)(C)C)[C@H](C1)O2 | 23
C[C@H]1C[C@@H]2CN(Cc3ccc(-c4ccccc4)cc3)[C@H](C1)O2 | 20
C[C@@H]1C[C@H]2CN3[C@@](CC[C@]4(C)[C@@]5(C)CCC[C@@]34OC(=O)C5)(C1)O2 | 76
C[C@H]1C[C@@H]2CN(Cc3ccc4ccccc4c3)[C@H](C1)O2 | 65
CCCCN1CCC[C@@]2(C)[C@]3(C)CCC[C@]12OC(=O)C3 | 17
C[C@H]1C[C@@H]2CN[C@H](C1)O2 | 31
C[C@H]1C[C@@H]2CN(Cc3ccccc3)[C@H](C1)O2 | 47

Continued, values first:

Activity [%] | Compound
25 | COC(=O)c1cccc(CN2C[C@H]3C[C@H](C)C[C@@H]2O3)c1
31 | C[C@H]1C[C@@H]2CN3C4=CCCC[C@]4(C)CC[C@@]3(C1)O2
100 | C[C@H]1C[C@@H]2CN3[C@](CC[C@@]4(C)[C@]5(C)CCC[C@]34OC(=O)C5)(C1)O2
25 | COC(=O)c1ccccc1-c1ccc(CN2C[C@H]3C[C@H](C)C[C@@H]2O3)cc1
15 | COCCN1CCC[C@@]2(C)[C@]3(C)CCC[C@]12OC(=O)C3
11 | C[C@@]12CCC[C@]3(OC(=O)C1)N(Cc1ccccc1)CCC[C@@]23C
